In paper PMC4784479 (Arthritis & rheumatology (Hoboken, N.J.), 2015):
*1 amine or outer side, *2 acyl side, *3 side chain or, on linkers, in order; H or OH if unused. Where a SMILES comes first, the peptide text is derived from it. Bridges are numbered along the chain shown (N, C = ends). Where no end group is shown, it is not given here. [ ]: non-standard residue; d: D form. X1 = O=C(O)C[C@@H](C(=O)[*:2])N(CCCCN[*:3])[*:1]; X2 = C[C@@H](C(=O)[*:2])N(CCCCN[*:3])[*:1]; CO = O=C([*:1])[*:2]

Legend:
DBA/1 mice with CIA = assay: Collagen-induced arthritis; type: in vivo, mouse; conditions: disease amelioration at ng/kg-range doses; comparison with ref 24–26
primary mouse BMCs = assay: In vitro OC differentiation, primary mouse BMCs; type: cell-based; conditions: SE ligand 65–79*0401 29 μM, Fig. 1J
Outline: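 Primary bone marrow cells from mouse femurs and tibias were plated at 2 × 10^5/well in MEM with 10% FBS and penicillin/streptomycin. They received 10 ng/ml M-CSF alone for 2 d, then 4 d more with 10 ng/ml M-CSF plus 20 ng/ml RANKL, with or without SE ligand 65–79*0401 (29 μM). Cultures were fixed and TRAP-stained. TRAP-positive cells with more than three nuclei were counted. Results are mean ± SEM; Student's t-test.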

[1] = biological target: T1, SE-activated NO signaling (Mus musculus, UniProt P14211); assay: SE ligand-activated NO signaling assay; type: cell-based; conditions: Linear DKCLA 170 μM, SE ligand 65–79*0401 57 μM, Fig. 1F
T1 sequence (P14211 18-416): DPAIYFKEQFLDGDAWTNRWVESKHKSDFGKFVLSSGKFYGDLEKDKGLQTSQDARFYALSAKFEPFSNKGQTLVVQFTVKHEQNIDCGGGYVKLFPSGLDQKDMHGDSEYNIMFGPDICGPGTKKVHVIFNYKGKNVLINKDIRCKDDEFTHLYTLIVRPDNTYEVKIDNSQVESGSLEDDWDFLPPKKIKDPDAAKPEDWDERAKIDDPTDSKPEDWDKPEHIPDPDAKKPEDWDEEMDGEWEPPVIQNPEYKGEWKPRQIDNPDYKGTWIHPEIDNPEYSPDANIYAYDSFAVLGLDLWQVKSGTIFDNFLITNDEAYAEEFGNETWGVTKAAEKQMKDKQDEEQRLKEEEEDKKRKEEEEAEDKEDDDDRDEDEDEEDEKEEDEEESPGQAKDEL

recombinant mouse CRT = biological target: T2, recombinant mouse CRT (Mus musculus, UniProt P14211); assay: SPR direct interaction with CRT; type: binding; conditions: immobilized recombinant CRT, Fig. 1A
T2 sequence (P14211 18-416): T1 sequence (P14211 18-416)
Outline: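 Direct binding was measured by SPR on a CM5 chip preconditioned with NaOH, HCl and SDS pulses and activated with EDC/NHS. Recombinant mouse CRT was amine-coupled at 100 μg/ml (about 5500 RU), then ethanolamine-blocked. Analytes were injected at various concentrations at 25°C and 10 μl/min in HEPES pH 7.4 buffer with KCl, CaCl2, ZnCl2 and P-20. Signal was read in real time as resonance units.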

| Interaction with CRT (SPR) (recombinant mouse CRT) | Molecule | In vivo potency in CIA relative to emerging drugs (mg/kg-range doses) (DBA/1 mice with CIA) | Incremental SE-activated OC differentiation (primary mouse BMCs) | Inhibition of SE ligand-activated NO signaling [1] |
| --- | --- | --- | --- | --- |
|  | CC(C)C[C@@H]1NC(=O)[C@H](CS)NC(=O)[C@H](CCCCN)NC(=O)[C@H](CC(=O)O)N(C(=O)[C@@H](N)Cc2c[nH]c3ccccc23)CCCCNC(=O)NCCCCN([C@@H](C)C(N)=O)C1=O [HS(4–4)c Trp] (H-W[X1]KCL[X2]-NH2; linker 2-6 via CO; N-terminus and C-terminus assumed) | 1,000,000 fold | significantly inhibited |  |
| interacted with CRT | Ac-DKCLA (N-terminus assumed) [DKCLA] |  |  | specifically blocked SE ligand-activated NO signaling |
